From ChEMBL document CHEMBL3091449, “Synthesis and antimicrobial profile of N-substituted imidazolium oximes and their monoquaternary salts against multidrug resistant bacteria” (2013)

Experiments:
Type in all cases: functional
Aspergillus fumigatus = experiment: Antifungal activity against Aspergillus fumigatus FNSST 3833 assessed as diameter of zone of inhibition at 10 ug/disc after 72 hrs by disc diffusion method; conditions: FNSST 3833, 72 h, read-out: DIZ
How it was run: (§1)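 The positive control was amphotericin B 10 µg discs on Sabouraud dextrose agar spread with 100 µL of a 10^4 cfu/mL fungal suspension. Plates were kept at 30 °C for 48 h (yeast) or 72 h (molds). Inhibition zone was measured including the 6 mm disc, in triplicate, mean ± SE.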

Talaromyces funiculosus = experiment: Antifungal activity against Penicillium funiculosum FNSST 3724 assessed as diameter of zone of inhibition at 10 ug/disc after 72 hrs by disc diffusion method; conditions: FNSST 3724, 72 h, read-out: DIZ; how it was run: as §1
Candida albicans = experiment: Antifungal activity against Candida albicans ATCC 10231 assessed as diameter of zone of inhibition at 10 ug/disc after 48 hrs by disc diffusion method; conditions: ATCC 10231, 48 h, read-out: DIZ; how it was run: as §1

`C[C@@H]1[C@H](O)[C@@H](C)/C=C/C=C/C=C/C=C/C=C/C=C/C=C/[C@H](O[C@@H]2O[C@H](C)[C@@H](O)[C@H](N)[C@@H]2O)C[C@@H]2O[C@](O)(C[C@@H](O)C[C@@H](O)[C@H](O)CC[C@@H](O)C[C@@H](O)CC(=O)O[C@H]1C)C[C@H](O)[C@H]2C(=O)O` [AMPHOTERICIN B] gave a zone of inhibition at 10 µg/disc (Aspergillus fumigatus) of 19.2 mm, a zone of inhibition at 10 µg/disc (Talaromyces funiculosus) of 18.3 mm and a zone of inhibition at 10 µg/disc (Candida albicans) of 21.6 mm.
